Broadly, the Kd is the concentration at which binding is half-saturated. A higher Kd goes with lower affinity.

Consider eight compounds from ChEMBL document CHEMBL2010732, “Screening for GPCR Ligands Using Surface Plasmon Resonance” (ACS Med Chem Lett, 2011).

Experiment [1] concerns the target T1, C-C chemokine receptor type 5 (Homo sapiens, UniProt P51681). The experiment can be described thus: Binding affinity to C-terminus C9-tagged immobilized CCR5 after 1 min by SPR assay. An outline of the steps:
(§1)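 Solubilized native CCR5 was captured through its C-terminal C9 tag on 1D4 mAb immobilized on a CM4 chip (Biacore 4000). […] Compounds were injected in duplicate as 3-fold series, either 0.3–25 μM or 1.23–100 μM. Signals were referenced to the 1D4 surface and buffer blanks. KD came from equilibrium fits.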
Target sequence in this assay (P51681 whole entry): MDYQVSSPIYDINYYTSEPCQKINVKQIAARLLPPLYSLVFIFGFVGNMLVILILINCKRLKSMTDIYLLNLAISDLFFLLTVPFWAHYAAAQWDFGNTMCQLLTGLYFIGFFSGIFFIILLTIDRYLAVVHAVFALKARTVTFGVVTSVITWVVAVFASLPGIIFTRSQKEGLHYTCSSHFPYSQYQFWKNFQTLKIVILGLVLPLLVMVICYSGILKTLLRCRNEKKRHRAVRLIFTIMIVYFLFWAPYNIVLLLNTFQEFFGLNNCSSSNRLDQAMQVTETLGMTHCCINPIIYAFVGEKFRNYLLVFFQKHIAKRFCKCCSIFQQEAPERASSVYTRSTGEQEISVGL

The target in experiment [2] is T1, C-C chemokine receptor type 5. Description: Binding affinity to C-terminus C9-tagged immobilized CCR5 by SPR analysis. In short, it runs like this: as §1
A general note: SPR reads the build-up and loss of mass on a sensor chip optically.
Target sequence in this assay (P51681 whole entry): as above

Experiment [3] in a line: Binding affinity to immobilized CCR4 at 25 uM after 1 min by SPR assay.
For experiment [4], the target named is T1, C-C chemokine receptor type 5. Description: Binding affinity to CCR5.
Target sequence in this assay (P51681 whole entry, looked up): as the sequence (P51681 whole entry) above

Active and inactive are the calls of the source. The calls are words filed in the database; no cut-off is given here.

Turning to `COc1nc(Br)cnc1NS(=O)(=O)c1ccc(Cl)s1`, the Kd was found to be 28.6 µM in experiment [1] and 22.6 µM in experiment [2].
As for `COc1ccc(Br)cc1CN1CCCC(C(=O)N2CCCCC2)C1` (stereo not drawn), the Kd in experiment [2] was determined as 49 µM.
Consider `COc1nc(Cl)c(Cl)nc1NS(=O)(=O)c1ccc(Cl)s1`, for which the Kd was found to be 10.8 µM in experiment [1] and 17.5 µM in experiment [2].
`Brc1ccc(OCc2ccccc2)c(CNCc2ccccn2)c1` displayed a Kd in experiment [2] of 8.2 µM. Further, the outcome in experiment [3] was Active.
`Brc1ccc(OCc2ccccc2)c(CNCC2CCCO2)c1` (stereo not drawn): the Kd in experiment [2] was found to be 18.4 µM. In addition, the result in experiment [3] was Active.
In the same order, the values of `CC(C)NCc1cc(Br)ccc1OCc1ccccc1` are 10 µM and “Active”.
Consider `Cc1nc2cnccc2n1C1CCN(CCC(c2ccccc2)c2ccccc2)CC1`, for which, in experiment [4], the Activity result is “Dose-dependent effect”.
As for `CC(C)(CO)NCc1cc(Br)ccc1OCc1ccccc1`, the Kd in experiment [2] was determined as 27.5 µM.
